Published values from different studies.
Lines come from different studies, so protocols differ.
Target: Homeodomain-interacting protein kinase 3 (HIPK3, Homo sapiens, UniProt Q9H422)

N[C@H]1CCN(c2nccc(-c3cnn4ncccc34)n2)C1  remaining binding (binding; 1 µM): 91%
Cc1cnc(Nc2ccc(C(=O)N3CCC(N4CCCC4)CC3)cc2)nc1-c1cc2ccccc2s1  remaining binding (binding; competition with immobilised ligand; 1 µM): 3.1%
Cc1cnn2ncc(-c3ccnc(N(C)C)n3)c2c1  remaining binding (binding; 1 µM): 68%
COc1cnc(Nc2cccc(S(N)(=O)=O)c2)nc1N1CCN(c2ccccc2)C(=O)C1  remaining binding (binding; competition with immobilised ligand; 1 µM): 82%
O=C(c1ccc(Nc2ncc(Cl)c(-c3ccc(Cl)s3)n2)cc1)N1CCC(N2CCCC2)CC1  remaining binding (binding; competition with immobilised ligand; 1 µM): 3.5%
Nc1ncc2c(n1)-c1c([nH]c3ccc(C#CC4CC4)cc13)CCCC2  remaining binding (binding; competition with immobilised ligand; 1 µM): 78%
CN(C)c1nccc(-c2cnn3ncccc23)n1  remaining binding (binding; 1 µM): 51%
CC(=O)N1CCC(c2ccc(C(=O)NC3=NCCN3)cc2C(F)(F)F)CC1  remaining binding (cell-free assay; competition with immobilised ligand; 1 µM): 72%
COc1ncc2cc3ccccc3nc2c1C#N  remaining binding (cell-free assay; competition with immobilised ligand; 5 µM): 100%
C[C@@H]1CCN(c2nccc(-c3cnn4ncccc34)n2)C1  remaining binding (binding; 1 µM): 68%
C=CC(=O)N1CCC(C(=O)NCC(=O)N2CCN(c3nc(-c4cnc(N)nc4C(F)F)nc(N4CCOCC4)n3)CC2)CC1  remaining binding (binding; competition with immobilised ligand; 1 µM): 100%
CC1CCCN1c1nccc(-c2cnn3ncccc23)n1 (stereo not shown)  remaining binding (binding; 1 µM): 100%
O=C(N[C@H]1CCCCC/C=C\C2C[C@@]2(C(=O)O)NC(=O)[C@@H]2C[C@@H](Oc3ccncc3)CN2C1=O)OC1CCCC1 (stereo partly shown)  remaining binding (binding; competition with immobilised ligand; 1 µM): 100%
O=C(c1ccc(Nc2nccc(-c3cc4ccccc4s3)n2)cc1)N1CCC(N2CCCC2)CC1  remaining binding (binding; competition with immobilised ligand; 1 µM): 19%
CCC(=O)N[C@H]1CC[C@@H](C(=O)N(C)c2ccc(-c3nc4ccccc4o3)cc2)C1  remaining binding (cell-free assay; competition with immobilised ligand; 1 µM): 74%
CN(C)c1ncc(F)c(-c2cnn3ncccc23)n1  remaining binding (binding; 1 µM): 65%
CCS(=O)(=O)c1cc2cc(C[C@@](O)(CC(C)(C)c3ccc(F)cc3C(N)=O)C(F)(F)F)[nH]c2cn1  remaining binding (cell-free assay; competition with immobilised ligand; 1 µM): 65%
O=C(Nc1c[nH]nc1C(=O)NC1CCNCC1)c1cc(F)cc(F)c1  remaining binding (binding; competition with immobilised ligand; 1 µM): 41%
CCCCN(CCCC)C(=O)CN1C[C@@H](c2cc(OC)c3c(c2)OCO3)[C@H](C(=O)O)[C@H]1CC(C)(C)CCC  remaining binding (cell-free assay; competition with immobilised ligand; 1 µM): 100%
CN(C)c1nccc(-c2cnc3ncccn23)n1  remaining binding (binding; 1 µM): 46%
CN(C)C(=O)Cn1cc(-c2nc(C3(c4ccc(-c5cnc(N)nc5)cc4)CC3)no2)cn1  remaining binding (cell-free assay; competition with immobilised ligand; 1 µM): 71%
FC(F)(F)Oc1cccc(-c2cnc3ccc(-c4ccncc4)nn23)c1  remaining binding (cell-free assay; competition with immobilised ligand; 5 µM): 0.7%
